Data as given in ChEMBL document CHEMBL4680071, “Structure guided generation of thieno[3,2-d]pyrimidin-4-amine Mycobacterium tuberculosis bd oxidase inhibitors” (RSC Med Chem, 2021).

What was measured:
[1] = Inhibition of cytochrome-bd oxidase in Mycobacterium bovis BCG assessed as replicating ATP by measuring ATP depletion incubated for 15 hrs in absence of Q203 by BacTiter-Glo luminescence assay; parameters: species or system Mycobacterium tuberculosis variant bovis BCG
Summary of the method: (§1)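 Cultures grown in Middlebrook 7H9 with 0.05% Tween 80, 0.5% glycerol, BSA fraction V, D-glucose and NaCl. Cells pelleted, resuspended in glycerol-free medium at about 10^7 CFU/mL, added to compound dilutions. Plates incubated 15 h at 37°C. BacTiter-Glo reagent added, luminescence read after 12 min to give ATP level. IC50 from curve fitting.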

[2] = Inhibition of cytochrome-bd oxidase in Mycobacterium bovis BCG assessed as replicating ATP by measuring ATP depletion incubated for 15 hrs in presence of Q203 by BacTiter-Glo luminescence assay; parameters: species or system Mycobacterium tuberculosis variant bovis BCG; summary of the method: as §1

SMILES	IC50 [1] [mM]	IC50 [2] [mM]
COc1ccc(CCNc2ncnc3ccsc23)cc1	> 50	42.8
c1ccc(CCNc2ncnc3ccsc23)cc1	> 50	43.3
FS(F)(F)(F)(F)c1ccc(CCNc2ncnc3ccsc23)cc1	> 50	27.1
FC(F)(F)Oc1ccc(CNc2ncnc3ccsc23)cc1	> 50	38.1
COc1ccc(CCNc2ncnc3sccc23)cc1		> 0.05
FC(F)(F)c1cccc(CCNc2ncnc3ccsc23)c1	> 50	25.6
Clc1ccc(CCNc2ncnc3ccsc23)cc1Cl	> 50	25.6
Cc1ccc(CCNc2ncnc3ccsc23)cc1	> 50	40.4
COc1nc2ccc(Br)cc2cc1[C@@H](c1ccccc1)[C@@](O)(CCN(C)C)c1cccc2ccccc12 [BEDAQUILINE]	0.17	0.09
FC(F)(F)c1ccc(Oc2ccc(Nc3ncnc4ccccc34)cc2)cc1	> 50	0.8
FC(F)(F)Oc1ccc(CCNc2ncnc3ccsc23)cc1	> 50	12.6
CC(C)(C)c1ccc(CCNc2ncnc3ccsc23)cc1	> 50	5.8
FC(F)(F)Oc1ccc(Nc2ncnc3ccsc23)cc1	> 50	22.9
Clc1ccc(CCNc2ncnc3ccsc23)cc1	> 50	30.4
FC(F)(F)c1ccc(CCNc2ncnc3ccsc23)cc1	> 50	33.1
CN(C)c1ccc(CCNc2ncnc3ccsc23)cc1	> 50	38.9
FC(F)(F)c1ccccc1CCNc1ncnc2ccsc12	> 50	12.4
